Test results reported in ChEMBL document CHEMBL5055634 (J Med Chem, 2021).
pIC50: −log10 of the molar value. Calls of active or inactive are those of the source. No cut-off for these calls is given here.

Tests used:
[1] = tested on: Pseudomonas aeruginosa; assay: Photodynamic antimicrobial activity against Pseudomonas aeruginosa PA01 assessed as bacterial eradication at 10 uM incubated for 10 min in dark followed by irradiation with 20J/cm2 light by viability count technique; assay type: functional, organism-based; details: PAO1
Outline: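 Photoinactivation assay. Overnight cultures were diluted in 10 mM phosphate buffer, pH 7.4, to ~10^6 CFU/mL. Compound was added at 10 μM and held 10 min in the dark, then irradiated at 410 ± 10 nm (20 J/cm2); dark controls were not irradiated. Survivors were counted on LB agar after overnight 37 °C incubation and reported as CFU/mL; at least three independent experiments.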

[2] = tested on: Pseudomonas aeruginosa PAO1; assay: Binding affinity to Pseudomonas aeruginosa PA01 cell wall at 10 uM incubated for 1 hr in dark
Outline: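 Indirect cell-binding assay. Pelleted overnight PAO1 cells were resuspended and diluted 10-fold in PBS, then given compound at 10 μM for 1 h at 37 °C in the dark. After centrifugation, the supernatant visible spectrum (380–700 nm) was compared with the spectrum of each compound alone; a drop in absorbance indicates binding.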

[3] = tested on: Pseudomonas aeruginosa; assay: Antimicrobial activity against Pseudomonas aeruginosa PA01 assessed as inhibition of microbial growth measured after 24 hrs by broth dilution method; assay type: functional; details: PAO1
Outline: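 Broth dilution MIC against P. aeruginosa PAO1. Overnight LB cultures (37 °C, 200 rpm) diluted 100-fold to 10^7 CFU/mL. Two-fold dilution series from 200 to 0.1 μg/mL, 24 h at 37 °C. MIC taken as the lowest concentration with no detectable turbidity. Run at least three times.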

[4] = tested on: DU-145; assay: […] against human DU-145 cells assessed as reduction in cell viability by measuring difference in IC50 pretreated for 24 hrs followed by white light irradiation for 1 hr further incubated for 48 hrs in drug free medium by MTT assay; assay type: functional, cell-based
Outline: (§1)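 Prostate cells were treated for 24 h, irradiated 1 h with white or blue light (dark-kept comparison), then incubated 48 h in drug-free medium.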

[5] = tested on: DU-145; assay: […] against human DU-145 cells assessed as reduction in cell viability by measuring difference in IC50 pretreated for 24 hrs followed by blue light irradiation for 1 hr further incubated for 48 hrs in drug free medium by MTT assay; assay type: functional, cell-based; outline: as §1
[6] = tested on: PC-3; assay: […] against human PC-3 cells assessed as reduction in cell viability by measuring difference in IC50 pretreated for 24 hrs followed by white light irradiation for 1 hr further incubated for 48 hrs in drug free medium by MTT assay; assay type: functional, cell-based; outline: as §1
[7] = tested on: PC-3; assay: […] against human PC-3 cells assessed as reduction in cell viability by measuring difference in IC50 pretreated for 24 hrs followed by blue light irradiation for 1 hr further incubated for 48 hrs in drug free medium by MTT assay; assay type: functional, cell-based; outline: as §1
[8] = Induction of NO production aqueous solution assessed as nitrite level at 80 uM measured after 1 hr of white light irradiation by griess reagent based assay; assay type: functional
Outline: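 Griess assay. Aqueous compound at 160 μM was mixed 1:1 with Griess reagent, giving 80 μM, in a quartz cuvette. The mix was irradiated with a 300 W tungsten lamp at 40 cm for 15 min, 1 h or 2 h. Absorbance was read at 540 nm and nitrite quantified against a NaNO2 standard curve (5–50 μM).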

[9] = tested on: HCT-116; assay: Antitumour activity against human HCT-116 cells assessed as cell growth inhibition at 0.1 to 75 uM incubated for 72 hrs by MTT assay; assay type: functional, cell-based; details: dose 0.1-75 µM
Outline: (§2)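 MTT viability assay. Cells were plated at line-specific densities and left to attach 24 h, then exposed 72 h at 37 °C to 0.1–75 μM, eight replicates per concentration, with 0.2% DMSO controls. MTT was added for 3 h at 37 °C, formazan dissolved in DMSO and read at 570 nm. IC50 came from nonlinear regression; mean ± ES of 4/5 independent experiments.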

[10] = tested on: MDA-MB-231; assay: Antitumour activity against human MDA-MB-231 cells assessed as cell growth inhibition at 0.1 to 75 uM incubated for 72 hrs by MTT assay; assay type: functional, cell-based; details: dose 0.1-75 µM; outline: as §2
[11] = tested on: PC-3; assay: Antitumor activity against human PC-3 cells assessed as cell growth inhibition at 0.1 to 75 uM incubated for 72 hrs by MTT assay; assay type: functional, cell-based; details: dose 0.1-75 µM; outline: as §2
[12] = tested on: DU-145; assay: Antitumor activity against human DU-145 cells assessed as cell growth inhibition at 0.1 to 75 uM incubated for 72 hrs by MTT assay; assay type: functional, cell-based; details: dose 0.1-75 µM; outline: as §2
[13] = tested on: PC-3; assay: Antitumor activity against human PC-3 cells assessed as cell growth inhibition incubated for 72 hrs by MTT assay; assay type: functional, cell-based; details: PC-3, 72 h; outline: as §2

| SMILES | Activity [2] | MIC [3] [µg/mL] | pIC50 [13] | Activity [1] | Activity [4] | Activity [5] | Activity [6] | Activity [7] | Activity [8] [µM] | Activity [9] | Activity [10] | Activity [11] | Activity [12] |
| --- | --- | --- | --- | --- | --- | --- | --- | --- | --- | --- | --- | --- | --- |
| COC(=O)c1cn(C2CC2)c2cc(N3CCN(CCCNc4ccc([N+](=O)[O-])c(C(F)(F)F)c4)CC3)c(F)cc2c1=O | Active | 25 |  |  |  |  |  |  |  | Active | Active | Active | Active |
| O=C(O)c1cn(C2CC2)c2cc(N3CCN(CCCNc4ccc([N+](=O)[O-])c(C(F)(F)F)c4)CC3)c(F)cc2c1=O | Active | 25 | > 5.52 |  | inactive | inactive | inactive | inactive | 6.2 | Active | Active | Active | Active |
| CCn1cc(C(=O)O)c(=O)c2cc(F)c(N3CCN(CCCNc4ccc([N+](=O)[O-])c(C(F)(F)F)c4)CC3)cc21 | Active | 25 |  |  |  |  |  |  | 1.8 |  |  |  |  |
| CCn1cc(C(=O)OC)c(=O)c2cc(F)c(N3CCN(c4ccc([N+](=O)[O-])c(C(F)(F)F)c4)CC3)cc21 | Active | 25 |  |  |  |  |  |  |  |  |  |  |  |
| O=C(O)c1cn(C2CC2)c2cc(N3CCN(CCNc4ccc([N+](=O)[O-])c(C(F)(F)F)c4)CC3)c(F)cc2c1=O | Active | 25 |  |  |  |  |  |  | 0.5 | Active | Active | Active | Active |
| CCn1cc(C(=O)OC)c(=O)c2cc(F)c(N3CCN(CCCNc4ccc([N+](=O)[O-])c(C(F)(F)F)c4)CC3)cc21 | Active | 25 |  |  |  |  |  |  |  |  |  |  |  |
| O=C(O)c1cn(C2CC2)c2cc(N3CCN(c4ccc([N+](=O)[O-])c(C(F)(F)F)c4)CC3)c(F)cc2c1=O | Active | 25 |  |  |  |  |  |  | 0.6 | Active | Active | Active | Active |

The remaining compounds from weak to strong by MIC [3], led by results:

| Activity [2] | MIC [3] [µg/mL] | pIC50 [13] | SMILES | Activity [1] | Activity [4] | Activity [5] | Activity [6] | Activity [7] | Activity [8] [µM] | Activity [9] | Activity [10] | Activity [11] | Activity [12] |
| --- | --- | --- | --- | --- | --- | --- | --- | --- | --- | --- | --- | --- | --- |
| Active | 25 |  | CCn1cc(C(=O)O)c(=O)c2cc(F)c(N3CCN(CCNc4ccc([N+](=O)[O-])c(C(F)(F)F)c4)CC3)cc21 | inactive | inactive | inactive | inactive | inactive | 0.2 |  |  |  |  |
| Active | 25 |  | COC(=O)c1cn(C2CC2)c2cc(N3CCN(c4ccc([N+](=O)[O-])c(C(F)(F)F)c4)CC3)c(F)cc2c1=O |  |  |  |  |  |  | Active | Active | Active | Active |
| Active | 25 |  | CCn1cc(C(=O)O)c(=O)c2cc(F)c(N3CCN(c4ccc([N+](=O)[O-])c(C(F)(F)F)c4)CC3)cc21 |  |  |  |  |  | 3.1 |  |  |  |  |
| Active | 25 |  | CCn1cc(C(=O)OC)c(=O)c2cc(F)c(N3CCN(CCNc4ccc([N+](=O)[O-])c(C(F)(F)F)c4)CC3)cc21 |  |  |  |  |  |  |  |  |  |  |
| Active | 25 |  | COC(=O)c1cn(C2CC2)c2cc(N3CCN(CCNc4ccc([N+](=O)[O-])c(C(F)(F)F)c4)CC3)c(F)cc2c1=O |  |  |  |  |  |  | Active | Active | Active | Active |
